A selection: hits, their analogues and other compounds. The true share with any hit is near 1.1%.
PREPL inhibitor – PREPL enzyme inhibitors, primary screen, biochemical, fluorescence polarization | Prolyl endopeptidase-like (Homo sapiens), Q4J6C6 | 0.68% of 320,000 active | inhibition, % at 5.96 µM | recombinant PREPL, fluorescence polarization activity-based probe; in the data active means inhibition above about 43%;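 further: 0% = enzyme with DMSO and 100% = wells lacking enzyme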
LYPLA2 inh – LYPLA2 inhibitors, primary screen, counter-screen for PME1 inhibitor project, biochemical, fluorescence polarization, FP-Rh probe ABPP; Acyl-protein thioesterase 2 (Homo sapiens), O95372; recombinant LYPLA2; inhibition, % at 5.9 µM; 0.38% of 320,000 active; AID 2177, 2009;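 active means inhibition above the screen-wide mean plus 3 SD, limit set per campaign, cut at about 26% in these data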;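 further: 0% = LYPLA2 with DMSO and 100% = wells lacking LYPLA2 enzyme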
Target sequence (O95372 whole entry, looked up): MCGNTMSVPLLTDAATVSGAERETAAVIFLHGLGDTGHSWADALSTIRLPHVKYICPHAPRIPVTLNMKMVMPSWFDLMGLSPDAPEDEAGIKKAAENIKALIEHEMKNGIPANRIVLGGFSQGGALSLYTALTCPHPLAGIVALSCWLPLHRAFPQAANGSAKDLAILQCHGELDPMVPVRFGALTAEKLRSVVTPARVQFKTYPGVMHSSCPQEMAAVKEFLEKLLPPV
LYPLA1 counter – LYPLA1 inhibitors, primary screen, counter-screen for PME1 inhibitor project, biochemical, fluorescence polarization, FP-Rh probe ABPP; recombinant LYPLA1; Acyl-protein thioesterase 1 (Homo sapiens), O75608; inhibition, % at 5.9 µM; AID 2174, 2009; 0.16% of 320,000 active;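 active means inhibition above the mean of all tested compounds plus 3 SD, set per campaign, cut at about 14% in these data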;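 further: inhibitors block serine hydrolase probe labeling of LYPLA1 so polarization falls; 0% = enzyme with DMSO and 100% = wells lacking LYPLA1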
Target sequence (O75608 whole entry, looked up): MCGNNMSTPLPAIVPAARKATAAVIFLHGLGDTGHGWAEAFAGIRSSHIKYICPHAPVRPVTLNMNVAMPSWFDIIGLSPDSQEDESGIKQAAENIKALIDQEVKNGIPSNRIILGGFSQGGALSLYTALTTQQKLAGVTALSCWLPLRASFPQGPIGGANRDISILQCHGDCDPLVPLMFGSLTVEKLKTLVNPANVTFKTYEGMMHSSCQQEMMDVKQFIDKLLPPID
proCasp7 act – procaspase-7 activators, primary screen, counter-screen for procaspase-3 activator project, biochemical, absorbance, HTS, human | recombinant procaspase-7, Ac-DEVD-pNA absorbance 405 nm; D23A/D198A/D206A triple mutant, cannot self-cleave; scale: DMSO 0, 5 µM enzyme 100 | activation, % at 8.5 µM | 0.093% of 330,000 active;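 active means percent activation above the screen-wide mean plus 3 SD, cut at about 25% in these data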
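Assay system: Uncleavable procaspase-7 mutant enzyme; Input: 2 µM procaspase-7 mutant as dispensed; Also added: DEVD-pNA substrate; Medium: Zinc-free HEPES pH 7.4 with 300 mM NaCl, 0.01% Triton X-100; Timing: 1 h compound preincubation, 2 h substrate cleavage, 25 °C; Measured by: Epi-absorbance of released pNA at 405 nm, two timepoints.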
proCasp3 act – activators of human procaspase-3 D3A mutant, primary screen, biochemical, absorbance, PC-3 D3A mutant, single concentration | recombinant procaspase-3 D3A, Ac-DEVD-pNA absorbance 405 nm | 0.11% of 330,000 active | activation, % at 8.5 µM | Caspase-3 (Homo sapiens), P42574;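 active means activation above the mean of all tested compounds plus 3 SD, cut at about 21% in these data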;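 further: 0% = DMSO alone and 100% = DMSO wells spiked with extra 5 µM PC-3 D3A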
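Assay system – Procaspase-3 D3A mutant, all three cleavage aspartates alanine · Controls – DMSO-only low control, 5 µM PC-3 D3A high control · Schedule – 1 h compound preincubation, 2 h substrate hydrolysis at 25 °C · Signal – 405 nm absorbance of p-nitroaniline, reads at 0 and 120 min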
* marks the source's active call; other numbers are inactive results; / = no result given.

SMILES	PREPL inhibitor	LYPLA2 inh	LYPLA1 counter	proCasp7 act	proCasp3 act
CN(c1ccccc1)c1ccc(/C=N/NC(=O)CC#N)cc1	50*	4	-1	-8	-13
CN(C)CCCNS(=O)(=O)c1ccc(N2CCC(c3ccc(Cl)cc3)=N2)cc1	70*	4	11	7	8
Cc1ccc(Cl)cc1N1CCN(C(=O)Cc2ccc(-n3c(=O)[nH]c4ccsc4c3=O)cc2)CC1	-5	34*	2	6	2
Cc1ccc(-c2nc(Nc3ccc(N4CCOCC4)cc3)c3ccccc3n2)cc1	46*	-21	-21	-17	-9
COc1cc(NC(=O)c2ccc3c(c2)OCO3)c2ncccc2c1	3	-1	0	-3	0
Cc1ccc(C)c(OCC(O)CN2CCN(CCN3C(=O)c4cccc5cccc(c45)C3=O)CC2)c1 (stereo not drawn)	-8	54*	0	0	-2
OC1CCN(c2cc(-c3ccccc3)nc3cc(-c4ccc(F)cc4)nn23)CC1	19	-11	-8	-11	12
Clc1cccc(/C=N/Nc2nc(Cl)nc3ccccc23)c1	46*	6	-3	14	10
c1coc(-c2nc(-c3ccco3)c(-c3ccco3)nc2-c2ccco2)c1	71*	-1	-15	-40	-15
C#CCOCCOCCOCCNc1nc(N2CCN(C(=O)CCCCCCCCCCNC(=O)Cn3cc(C[C@@H](C)O)nn3)CC2)nc(N2CCN(C(=O)CCCCCCCCCCNC(=O)[C@H](CCCCN)n3cc(C[C@@H](C)CC)nn3)CC2)n1	29	3	-3	-4	7
COc1ccc(/C=C(\NC(=O)c2ccco2)C(=O)NC(Cc2ccccc2)C(=O)O)cc1 (stereo not drawn)	17	-4	-5	-13	6
CCOC(=O)c1ccc(N2C(=O)c3cccc4c(C(=O)O)ccc(c34)C2=O)cc1	13	-6	0	-3	-3
CN(C)c1ccc(C(CNC(=O)c2ccc(C#N)cc2)c2c[nH]c3ccccc23)cc1 (stereo not drawn)	65*	12	-5	-2	-1
CCOC(=O)N1CCN(C(=O)c2cc(COc3cccc(C(F)(F)F)c3)on2)CC1	17	4	1	8	13
Cc1ccccc1C1NC(=O)Cc2ccccc21 (stereo not drawn)	-2	3	1	3	5
Nc1c(S(=O)(=O)c2cccc(Cl)c2)c2nc3ccccc3nc2n1/N=C/c1ccc(O)c(O)c1	65*	-6	-24	6	3
Cc1[nH]c2ccccc2c1/C=N/Nc1ccccc1[N+](=O)[O-]	51*	4	3	-4	10
CSc1ccccc1NC(=O)CN(C)C(=O)CCc1c[nH]c2ccccc12	9	-2	-4	-6	-4
COc1ccc(C(=O)NCc2nnc(SCC(=O)NC3CCCCC3)n2C)cc1	5	4	1	-9	5
CC(NC(=O)CCC(=O)c1ccccc1)c1ccc(F)cc1 (stereo not drawn)	1	0	-1	3	3
Cc1ccc2c(=O)c(C(=O)NCc3cccs3)c[nH]c2c1	74*	5	1	-6	2
Cc1ccc(C)c(N2CCN(C(=O)c3ccc(CSc4nc5ccncc5[nH]4)cc3)CC2)c1	-12	0	-1	1	2
Cc1ccc(NC(=O)CN(C)CC(=O)Nc2ccc(N3CCOCC3)cc2)c(C)c1	54*	-1	-2	10	-7
COc1cccc(C(=O)NC2CCCc3ccccc32)c1OC (stereo not drawn)	-3	2	-4	-3	6
O=C(CSc1nc(N2CCOCC2)nc(N2CCOCC2)n1)Nc1ccccc1F	12	-1	-2	-9	3
SMILES	PREPL inhibitor	LYPLA2 inh	LYPLA1 counter	proCasp7 act	proCasp3 act
CC1=CC(C#N)(C#N)C(C#N)(C#N)C(c2ccccc2)N1 (stereo not drawn)	10	44*	42*	3	-1
O=C1c2c(O)cc(O)cc2O[C@H](c2ccc(O)c(O)c2)[C@H]1O	-2	36*	-2	-16	7
Cc1ccc(Cn2c(N)c(S(=O)(=O)c3cccs3)c3nc4ccccc4nc32)cc1	1	5	-7	7	7
CCCCN(C)CC(O)Cn1cc(/C=C/C(=O)c2ccc(C)cc2)c2ccccc21 (stereo not drawn)	45*	6	-5	-12	-9
O=C(NCc1ccccn1)c1cccc(NS(=O)(=O)c2cccc(F)c2)c1	7	-1	1	0	-8
C#CCOCCOCCOCCNc1nc(N2CCN(C(=O)CCCCCCCCCCNC(=O)[C@H](CO)n3cc(CCCSC)nn3)CC2)nc(N2CCN(C(=O)CCCCCCCCCCNC(=O)[C@H](CCCCN)n3cc(C[C@@H](C)CC)nn3)CC2)n1	29	-18	-12	-7	8
Cc1cc2cc(CNC(=O)COc3ccccc3)ccc2n1C	52*	8	7	1	-6
O=C(CSc1ncnc2c1nnn2Cc1ccccc1)NC1CCCCC1	1	-5	-3	7	7
O=C(CCc1nc2ccccc2s1)N1CCN(c2ccccc2)CC1	-41	1	-2	6	-1
COc1ccnc(CS(=O)c2nc3cc(OC(F)F)ccc3[nH]2)c1OC (stereo not drawn)	5	-1	-3	-26	-21
Cc1cc[n+](CCC(=O)O)c2ccccc12	6	1	-2	-6	4
Cc1ccc(C(=O)COc2nc(C)cc(C)c2C#N)cc1	-3	7	2	-10	4
CCOc1ccc(OCC(=O)OCC(=O)N2CCN(C(=O)c3ccco3)CC2)cc1	4	8	0	-2	2
CCN(CC)C(=O)N1CCN(c2c([N+](=O)[O-])c(=O)oc3ccccc23)CC1	3	4	-2	3	0
S=C(c1c[nH]c2ccc(Br)cc12)N1CCOCC1	14	-4	0	4	3
CN(C(=O)c1cc2ccccc2o1)c1c(N)n(Cc2ccccc2)c(=O)[nH]c1=O	18	/	/	-4	1
COc1cc(OC)c(C(=O)COc2ncnc3ccccc23)c(OC)c1	4	0	4	2	2

Source: PubChem BioAssay
